In the library only some 2.1% were active in any assay of this set; here they are far more common.
GSK3B inh: human GSK3beta kinase inhibitors, primary screen, biochemical, cell-free homogeneous, HTS; Glycogen synthase kinase-3 beta (Homo sapiens), P49841; GST-GSK3beta kinase, ADP-Glo luminescence, 60 min; active compounds read low; activity score (negative = inhibition), % at 10 µM; actives 0.038% (n = 300,000);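 active = more than half of replicate wells score below -50%, meaning over 50% inhibition versus plate controls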;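 also: 0% = median DMSO wells and -100% = median GW8510 positive control wells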
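Assay system: GST-fused GSK3beta enzyme, cell-free / Medium: Tris pH 7.5 buffer with MgCl2, DTT, BSA, heparin / Also added: peptide substrate plus 25 µM ATP (final) / Compound: 10 µM single point / Timing: kinase reaction with compound 60 min at room temperature / Detection: ADP-Glo luminescence / Benchmarks: DMSO neutral wells and GW8510 at 20 µM as positive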
MEKK3 PB1 HTS: modulators of MEKK3-MEK5 PB1 binding, primary screen, biochemical, wildtype MEKK3, multiplex bead flow cytometry, Alexa488-MEK5; actives 1.4% (n = 290,000); AID 1529, 2009; binding response (% of control), % at 10 µM; bead-based flow cytometry, Alexa488-MEK5 binding to MEKK3; actives lie on both sides; 0 = blocked by unlabeled MEK5, 100 = vehicle; Mitogen-activated protein kinase kinase kinase 3 (Homo sapiens), Q99759;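 active = binding response more than 3 SD above or below the average of its plate-row segment, actives on both sides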;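 also: Alexa488 bead fluorescence after subtracting the streptavidin-only scavenger bead signal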
Target sequence (Q99759 whole entry, looked up): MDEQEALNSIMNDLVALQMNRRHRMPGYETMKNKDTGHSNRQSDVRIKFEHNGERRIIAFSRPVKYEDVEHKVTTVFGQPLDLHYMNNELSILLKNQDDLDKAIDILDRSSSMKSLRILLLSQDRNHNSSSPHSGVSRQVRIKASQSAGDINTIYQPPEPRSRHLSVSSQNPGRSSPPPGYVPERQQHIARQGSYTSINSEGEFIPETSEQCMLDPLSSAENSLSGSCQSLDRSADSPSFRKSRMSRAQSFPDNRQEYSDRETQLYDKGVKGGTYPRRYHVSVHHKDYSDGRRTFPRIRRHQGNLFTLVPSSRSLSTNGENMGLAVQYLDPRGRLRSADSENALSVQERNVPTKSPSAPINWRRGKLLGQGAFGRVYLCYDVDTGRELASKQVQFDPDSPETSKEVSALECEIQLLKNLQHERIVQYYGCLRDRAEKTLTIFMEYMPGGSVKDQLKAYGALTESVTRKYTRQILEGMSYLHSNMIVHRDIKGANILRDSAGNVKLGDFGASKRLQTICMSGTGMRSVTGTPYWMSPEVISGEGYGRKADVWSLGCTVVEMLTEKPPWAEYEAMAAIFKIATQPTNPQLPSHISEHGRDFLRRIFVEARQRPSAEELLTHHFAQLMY
MEKK2mut PB1 HTS: MEK5 binding signal on mutant MEKK2 PB1, primary screen, biochemical, multiplex bead flow cytometry, Alexa488-MEK5 | Alexa488-MEK5 binding to MEKK2 mutant | percent response, % at 10 µM | actives 0.35% (n = 290,000) | AID 1530, 2009; in the data active = percent response above about 24%, passing the limit was not always enough
STK33 inh: inhibitors of purified STK33 kinase, primary screen, biochemical, ADP-Glo luminescence, homogeneous, cell-free; Serine/threonine-protein kinase 33 (Homo sapiens), Q9BYT3; MBP phosphorylation; inhibition, % at 10 µM; actives 0.073% (n = 320,000); AID 2661, 2010;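 active = inhibition at or above 25%, using the most active replicate where run in duplicate; inactive = inhibition below 25%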
GSK3 alpha inh: blockers of GSK3A enzyme activity – biochemical, luminescence, cell-free homogeneous, HTS, primary screen; Glycogen synthase kinase-3 alpha (Homo sapiens), P49840; GSK-3 alpha kinase, ADP-Glo luminescence, 60 min; inhibition, % at 10 µM; actives 0.1% (n = 320,000); AID 2650, 2010;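 active = more than half of replicates show inhibition above 20%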;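 also: GST-tagged GSK-3 alpha with peptide substrate and 25 µM ATP; 0% = DMSO neutral wells and 100% = GW8510 positive control wells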
MEKK2 WT-MEK5: modulators of MEK5 binding to wildtype MEKK2, primary screen, biochemical, multiplex bead flow cytometry, Alexa488-MEK5 | binding response (% of control), % at 10 µM | Alexa488-MEK5 binding to MEKK2 WT; actives lie on both sides | actives 1.1% (n = 290,000); in the data active = binding response below about 67% or above about 130%
MEKK2wt confirm: modulators of MEK5 binding to wildtype MEKK2, confirmation, biochemical, single concentration, multiplex bead flow cytometry; AID 1892, 2009; Alexa488-MEK5 binding to MEKK2 WT; actives lie on both sides; actives 2.4% (n = 5,900); shares compounds with MEKK3 PB1 HTS; binding response (% of control), % at 10 µM; in the data active = binding response below about 16% or above about 210%; inactive = in between
MEKK2mut-MEK5: mutant MEKK2 PB1-MEK5 binding signal retest – biochemical, single concentration, multiplex bead flow cytometry, confirmation; shares compounds with MEKK3 PB1 HTS; actives 2% (n = 5,900); percent response, % at 10 µM; AID 1893, 2009; Alexa488-MEK5 binding to MEKK2 mutant; in the data active = percent response mostly above about 71%, no sharp cut-off; inactive = mostly below about 38%;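 also: higher means compound restores mutant binding toward wildtype level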
MEKK3 confirm: MEKK3 wild-type PB1 binding to MEK5, inhibitors, confirmation, biochemical, bead multiplex flow cytometry, single concentration, wildtype. shares compounds with MEKK3 PB1 HTS. binding response (% of control), % at 10 µM. actives 1.8% (n = 5,900). Alexa488-MEK5 binding to MEKK3; active compounds read low. AID 1894, 2009;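 active = binding response below 72% of control, or above a set upper limit, though filed actives all read lower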;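 also: 100% = DMSO only wells and 0% = binding blocked by excess unlabeled MEK5; lower values mean stronger disruption of MEK5 binding to MEKK3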
Starred values were filed as active, the others as inactive; x = not tested or not shown; [ ] = another dose, or the depositor's remark.

SMILES | GSK3B inh | MEKK3 PB1 HTS | MEKK2mut PB1 HTS | STK33 inh | GSK3 alpha inh | MEKK2 WT-MEK5 | MEKK2wt confirm | MEKK2mut-MEK5 | MEKK3 confirm
COc1ccc(C(CCNCc2ccc(N(C)C)cc2)c2ccccc2OC)cc1 (stereo not given) | 4 | 108 | 22 | -1 | -4 | 148* | 142 | 18 | 105
Cc1nnc(SCc2ccccc2)n(N)c1=O | 1 | 69*[inhibitor] | -1 | -2 | 0 | 93 | 100 | -2 | 103
Cc1cccc(Cn2c(SCC(=O)Nc3ccccc3)nc3c2c(=O)[nH]c(=O)n3C)c1 | 0 | 105 | 3 | 0 | 2 | 107 | x | x | x
O=c1oc2ccccc2cc1-c1nc2c(s1)CCc1ccccc1-2 | 0 | 92 | -2 | -1 | -1 | 63*[inhibitor] | 72 | -15 | 99
CCN(CC)C(=O)c1nc[nH]c1C(=O)N(CC)CC | x | x | x | -1 | -2 | x | x | x | x
CC1=CC(C)(C)n2c(O)c(N=NC(N)=S)c3c(C)ccc1c32 | 0 | 101 | 14 | -3 | -1 | 107 | x | x | x
O=C(O)c1cccc(C(=O)O)c1Br | 0 | 109 | 11 | 0 | 1 | 152* | 104 | 6 | 98
CCCNC(=O)Cn1c(=O)/c(=C\c2ccc(-c3ccc([N+](=O)[O-])cc3)o2)s/c1=C\C(=O)C(C)(C)C | 0 | 90 | 132* | -1 | -3 | x | 79 | -25 | 93
CCOC(=O)C(NC(=O)NCc1ccc(F)cc1)(OCC)C(F)(F)F (stereo not given) | 0 | 128* | 4 | -2 | 2 | 107 | 104 | 1 | 103
Cc1cc(N/N=C/c2ccc(N(C)C)cc2)c2ccccc2n1 | 3 | 104 | 7 | 0 | 2 | 100 | x | x | x
COc1ccc(C(=O)Nc2ccccc2C(=O)Nc2ccccc2C(=O)O)cc1 | 1 | 102 | 3 | 6 | -5 | 96 | x | x | x
Cc1nc2ccccc2nc(=O)c1NNc1ccccc1 | 1 | 51*[inhibitor] | -2 | x | x | 80 | 91 | -7 | 94
COc1ccc(C)cc1Nc1n[n+](-c2ccccc2)c(-c2ccc(SC)cc2)s1 | 2 | 105 | 29* | 2 | -1 | 128 | 121 | 9 | 101
Cc1ccc(-c2c[n+](CC(=O)Nc3nc(-c4ccccc4)cs3)c3n2CCC3)cc1 | -6 | 103 | 47 | -1 | 3 | 183* | 174 | 68 | 108
O=C(c1ccc(S(=O)(=O)N2CCCCC2)cc1)N1CCCc2ccccc21 | 2 | 101 | -2 | -1 | 2 | 92 | x | x | x
COc1ccccc1OCC(=O)NCCSCc1ccc(Cl)cc1 | 2 | 132* | 0 | -2 | -2 | 108 | 97 | -7 | 100
Clc1ccc2nc(N3CCNCC3)nc(-c3ccccc3)c2c1 | -6 | 103 | 32 | -1 | 2 | 152* | 108 | 0 | 102
CCOC(=O)N1CCN(S(=O)(=O)c2ccc(C(=O)N(CCCN(C)C)c3nc4ccc(CC)cc4s3)cc2)CC1 | 0 | 102 | 19 | -1 | -1 | 133 | x | x | x
CC[C@H](C)[C@@H](CN[C@H](CCCCNC)CNC)NCC1CCCC1 | -3 | 104 | 8 | -2 | -2 | 141* | 114 | 8 | 106
COC(=O)[C@@H](NCc1cccc(CN[C@H](C(=O)OC)c2ccccc2)c1)c1ccccc1 | 2 | 107 | 8 | -1 | -1 | 163* | 91 | -7 | 93
CCOC(=O)c1ccc(NC(=O)Oc2cc(C)c(Cl)cc2C(C)C)cc1 | -4 | 91 | -24 | -1 | 0 | 83 | x | x | x
CC(C)Cn1cnc2c(c(-c3ccccc3)c(-c3ccccc3)n2Cc2ccco2)c1=N | -1 | 115 | 16 | 1 | 3 | 134* | 126 | 27 | 100
CC(c1ccccc1)N1CCn2c(nc3cc(NC(=O)c4cccs4)ccc32)C1 (stereo not given) | 0 | 19*[inhibitor] | -33 | 1 | -1 | 35*[inhibitor] | 101 | 7 | 101
O=C(Nc1cccc(-c2cccc(F)c2)c1)C1CCN(C2CCC2)CC1 | 1 | 103 | 17 | x | x | 146* | 134 | 26 | 103
Nc1ccc(C23CC4CC(CC(C4)C2)C3)cc1 | -1 | 41*[inhibitor] | -16 | x | x | 53 | 96 | -3 | 100
SMILES | GSK3B inh | MEKK3 PB1 HTS | MEKK2mut PB1 HTS | STK33 inh | GSK3 alpha inh | MEKK2 WT-MEK5 | MEKK2wt confirm | MEKK2mut-MEK5 | MEKK3 confirm
Cc1ccc(-c2nnc(SCC(=O)NC3CC3)o2)cc1 | 0 | 100 | -2 | -1 | -4 | 101 | x | x | x
O=C(c1ccccc1)c1ccc(OCC(=O)N2CCOCC2)cc1 | 3 | 87 | -3 | 0 | 0 | 89 | x | x | x
O=C(COC(=O)COc1ccc(Cl)cc1Cl)Nc1cccnc1Cl | 4 | 137* | -1 | -1 | -3 | 105 | 103 | 2 | 102
O=C(O)CC1(CC(=O)Nc2cc(F)ccc2Cl)CCCCC1 | 2 | 134* | 28 | -1 | -2 | 131 | 97 | -2 | 99
N#Cc1c(N)sc(=S)c2c1CCCC2 | -2 | 87 | -9 | 0 | -1 | 66*[inhibitor] | 92 | -1 | 104
O=C(Nc1ccccc1)C1=C(c2ccccc2)S(=O)(=O)CCS1(=O)=O | 2 | 6.0*[inhibitor] | -19 | x | x | 8.0*[inhibitor] | 103 | -4 | 101
O=C(Nc1cc(Cl)cc(Cl)c1)c1cccc(OC(F)F)c1 | -20 | 109 | 39 | 0 | 1 | 172* | 106 | 5 | 104
CC1CCCCC1n1c(=S)[nH]c2ccccc2c1=O (stereo not given) | 2 | 95 | 4 | -1 | 1 | 94 | x | x | x
